Data: ChEMBL document CHEMBL1275305, “Synthesis and in vitro study of pseudo-peptide thioureas containing α-aminophosphonate moiety as potential antitumor agents” (Eur J Med Chem, 2010)

What was measured:
PC-3 [1] = assay: Antitumor activity against human PC3 cells assessed as growth inhibition at 10 uM after 24 hrs by relative to control; type: functional; details: PC-3, 24 h
Method in brief: (§1)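 MTT growth-inhibition screen: 2.0×10^4 cells per well incubated with test compound for 24 h at 37 °C under 5% CO2. MTT then added, supernatant discarded and DMSO added. Absorbance read at 595 nm. Three separate experiments, each run in triplicate.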

Bcap37 = assay: Antitumor activity against human Bcap37 cells assessed as growth inhibition at 10 uM after 24 hrs by relative to control; type: functional; details: Bcap37, 24 h; method in brief: as §1
BGC-823 [2] = assay: Antitumor activity against human BGC823 cells assessed as growth inhibition at 10 uM after 24 hrs by relative to control; type: functional; details: BGC-823, 24 h; method in brief: as §1
PC-3 [3] = assay: Cytotoxicity against human PC3 cells at 1 uM after 72 hrs by relative to control; type: functional; details: PC-3, 72 h
Method in brief: (§2)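 Cells grown in RPMI 1640 with 10% FBS and plated at 2×10^3 cells/well. Compounds were taken up in DMSO, diluted in medium and given at 1-100 µM for 72 h. Controls received 0.1% DMSO. MTT was read 4 h later as formazan absorbance at 595 nm. % cytotoxicity was blank-corrected against control, IC50 taken at 50% cell survival. Three experiments, each in triplicate.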

PC-3 [4] = assay: Cytotoxicity against human PC3 cells at 5 uM after 72 hrs by relative to control; type: functional; details: PC-3, 72 h; method in brief: as §2
PC-3 [5] = assay: Cytotoxicity against human PC3 cells at 10 uM after 72 hrs by relative to control; type: functional; details: PC-3, 72 h; method in brief: as §2
PC-3 [6] = assay: Cytotoxicity against human PC3 cells at 20 uM after 72 hrs by relative to control; type: functional; details: PC-3, 72 h; method in brief: as §2
PC-3 [7] = assay: Cytotoxicity against human PC3 cells after 72 hrs by MTT assay; type: functional, cell-based; details: PC-3, 72 h; method in brief: as §2
BGC-823 [8] = assay: Cytotoxicity against human BGC823 cells at 1 uM after 72 hrs by relative to control; type: functional; details: BGC-823, 72 h; method in brief: as §2
BGC-823 [9] = assay: Cytotoxicity against human BGC823 cells at 5 uM after 72 hrs by relative to control; type: functional; details: BGC-823, 72 h; method in brief: as §2
BGC-823 [10] = assay: Cytotoxicity against human BGC823 cells at 10 uM after 72 hrs by relative to control; type: functional; details: BGC-823, 72 h; method in brief: as §2
BGC-823 [11] = assay: Cytotoxicity against human BGC823 cells at 20 uM after 72 hrs by relative to control; type: functional; details: BGC-823, 72 h; method in brief: as §2
BGC-823 [12] = assay: Cytotoxicity against human BGC823 cells after 72 hrs by MTT assay; type: functional, cell-based; details: BGC-823, 72 h; method in brief: as §2

Row | Structure (SMILES) | inhibition at 10 µM (PC-3 [1]) | inhibition at 10 µM (Bcap37) | inhibition at 10 µM (BGC-823 [2]) | also measured
1 | CCCCOP(=O)(OCCCC)C(NC(=S)N[C@@H](Cc1ccccc1)C(=O)NCc1ccccc1F)c1ccccc1 (stereo partly drawn) | 22.5% | 32.1% | 30.1% | –
2 | CCCCOP(=O)(OCCCC)C(NC(=S)N[C@@H](Cc1ccccc1)C(=O)NCc1ccc(F)cc1)c1ccccc1 (stereo partly drawn) | 19.7% | 48.4% | 26.1% | –
3 | CCCCOP(=O)(OCCCC)C(NC(=S)N[C@H](Cc1ccccc1)C(=O)NCc1ccccc1F)c1ccccc1 (stereo partly drawn) | 18% | 34% | 30.1% | –
4 | CCCCOP(=O)(OCCCC)C(NC(=S)N[C@H](Cc1ccccc1)C(=O)NCc1ccc(F)cc1)c1ccccc1 (stereo partly drawn) | 33.6% | 35.8% | 33.2% | –
5 | CCCCOP(=O)(OCCCC)C(NC(=S)N[C@H](Cc1ccccc1)C(=O)NCc1ccccc1)c1ccccc1 (stereo partly drawn) | 21.7% | 46.6% | 22.7% | –
6 | CCOP(=O)(OCC)C(NC(=S)N[C@H](Cc1ccccc1)C(=O)NCc1ccccc1F)c1ccccc1 (stereo partly drawn) | 73.1% | 70.2% | 30.1% | inhibition at 1 µM (PC-3 [3]): 4.9%; inhibition at 5 µM (PC-3 [4]): 45.6%; inhibition at 10 µM (PC-3 [5]): 73.1%; inhibition at 20 µM (PC-3 [6]): 97.2%; IC50 (PC-3 [7]): 6.7 µM
7 | CCCOP(=O)(OCCC)C(NC(=S)N[C@H](Cc1ccccc1)C(=O)NCc1ccccc1F)c1ccccc1 (stereo partly drawn) | 30.6% | 17.2% | 11.1% | –
8 | CCOP(=O)(OCC)C(NC(=S)N[C@@H](Cc1ccccc1)C(=O)NCc1ccccc1)c1ccccc1 (stereo partly drawn) | 20.1% | 16.9% | 18.3% | –
9 | CC(C)OP(=O)(OC(C)C)C(NC(=S)N[C@H](Cc1ccccc1)C(=O)NCc1ccccc1F)c1ccccc1 (stereo partly drawn) | 14.3% | 27.8% | 51.6% | –
10 | CCCOP(=O)(OCCC)C(NC(=S)N[C@@H](Cc1ccccc1)C(=O)NCc1ccccc1)c1ccccc1 (stereo partly drawn) | 33.5% | 35.4% | 35.7% | –
11 | CCOP(=O)(OCC)C(NC(=S)N[C@H](Cc1ccccc1)C(=O)NCc1ccc(F)cc1)c1ccccc1 (stereo partly drawn) | 32.4% | 34% | 44.5% | –
12 | CC(C)OP(=O)(OC(C)C)C(NC(=S)N[C@@H](Cc1ccccc1)C(=O)NCc1ccccc1)c1ccccc1 (stereo partly drawn) | 50.1% | 24.4% | 27.9% | inhibition at 1 µM (PC-3 [3]): 2.7%; inhibition at 5 µM (PC-3 [4]): 12.8%; inhibition at 10 µM (PC-3 [5]): 21.8%; inhibition at 20 µM (PC-3 [6]): 50.1%; IC50 (PC-3 [7]): 19.5 µM
13 | CCCOP(=O)(OCCC)C(NC(=S)N[C@H](Cc1ccccc1)C(=O)NCc1ccc(F)cc1)c1ccccc1 (stereo partly drawn) | 30.6% | 12.6% | 53.9% | –
14 | CCCCOP(=O)(OCCCC)C(NC(=S)N[C@@H](Cc1ccccc1)C(=O)NCc1ccccc1)c1ccccc1 (stereo partly drawn) | 22.8% | 34.5% | 21.1% | –
15 | CC(C)OP(=O)(OC(C)C)C(NC(=S)N[C@H](Cc1ccccc1)C(=O)NCc1ccc(F)cc1)c1ccccc1 (stereo partly drawn) | 34.8% | 27% | 20.8% | –
16 | CCOP(=O)(OCC)C(NC(=S)N[C@@H](Cc1ccccc1)C(=O)NCc1ccccc1F)c1ccccc1 (stereo partly drawn) | 19.3% | 25.9% | 30.1% | –
17 | CCCOP(=O)(OCCC)C(NC(=S)N[C@@H](Cc1ccccc1)C(=O)NCc1ccccc1F)c1ccccc1 (stereo partly drawn) | 18.1% | 44.7% | 11.1% | –
18 | CC(C)OP(=O)(OC(C)C)C(NC(=S)N[C@@H](Cc1ccccc1)C(=O)NCc1ccccc1F)c1ccccc1 (stereo partly drawn) | 26.8% | 44.4% | 47.9% | –
19 | CCOP(=O)(OCC)C(NC(=S)N[C@@H](Cc1ccccc1)C(=O)NCc1ccc(F)cc1)c1ccccc1 (stereo partly drawn) | 27.9% | 26.1% | 22.9% | –
20 | CCCOP(=O)(OCCC)C(NC(=S)N[C@@H](Cc1ccccc1)C(=O)NCc1ccc(F)cc1)c1ccccc1 (stereo partly drawn) | 56.7% | 24% | 21% | inhibition at 1 µM (PC-3 [3]): 18.1%; inhibition at 5 µM (PC-3 [4]): 19.8%; inhibition at 10 µM (PC-3 [5]): 28%; inhibition at 20 µM (PC-3 [6]): 51.2%; IC50 (PC-3 [7]): 22.1 µM
21 | CC(C)OP(=O)(OC(C)C)C(NC(=S)N[C@@H](Cc1ccccc1)C(=O)NCc1ccc(F)cc1)c1ccccc1 (stereo partly drawn) | 58.6% | 53.1% | 89.1% | inhibition at 1 µM (PC-3 [3]): 15.8%; inhibition at 5 µM (PC-3 [4]): 17.3%; inhibition at 10 µM (PC-3 [5]): 31.4%; inhibition at 20 µM (PC-3 [6]): 66.7%; IC50 (PC-3 [7]): 17.2 µM; inhibition at 1 µM (BGC-823 [8]): 30.6%; inhibition at 5 µM (BGC-823 [9]): 70.1%; inhibition at 10 µM (BGC-823 [10]): 89.1%; inhibition at 20 µM (BGC-823 [11]): 100%; IC50 (BGC-823 [12]): 4.7 µM
22 | CCOP(=O)(OCC)C(NC(=S)N[C@H](Cc1ccccc1)C(=O)NCc1ccccc1)c1ccccc1 (stereo partly drawn) | 56.9% | 52.3% | 55.7% | inhibition at 1 µM (PC-3 [3]): 10.4%; inhibition at 5 µM (PC-3 [4]): 21.2%; inhibition at 10 µM (PC-3 [5]): 56.9%; inhibition at 20 µM (PC-3 [6]): 73.8%; IC50 (PC-3 [7]): 11.2 µM
23 | CCCOP(=O)(OCCC)C(NC(=S)N[C@H](Cc1ccccc1)C(=O)NCc1ccccc1)c1ccccc1 (stereo partly drawn) | 30.8% | 49.1% | 24.4% | –
24 | CC(C)OP(=O)(OC(C)C)C(NC(=S)N[C@H](Cc1ccccc1)C(=O)NCc1ccccc1)c1ccccc1 (stereo partly drawn) | 30.5% | 22.9% | 29% | –
25 | COc1cccc2c1C(=O)c1c(O)c3c(c(O)c1C2=O)C[C@@](O)(C(=O)CO)C[C@@H]3O[C@H]1C[C@H](N)[C@H](O)[C@H](C)O1 [DOXORUBICIN] | – | – | 93.8% | inhibition at 1 µM (PC-3 [3]): 36.4%; inhibition at 5 µM (PC-3 [4]): 89.4%; inhibition at 10 µM (PC-3 [5]): 98%; inhibition at 20 µM (PC-3 [6]): 100%; IC50 (PC-3 [7]): 3.3 µM
